According to PMC3077804 (ACS Chemical Biology, 2010):

Target: T1, AarA (Providencia stuartii, UniProt P46116)
T1 sequence (P46116 1-281): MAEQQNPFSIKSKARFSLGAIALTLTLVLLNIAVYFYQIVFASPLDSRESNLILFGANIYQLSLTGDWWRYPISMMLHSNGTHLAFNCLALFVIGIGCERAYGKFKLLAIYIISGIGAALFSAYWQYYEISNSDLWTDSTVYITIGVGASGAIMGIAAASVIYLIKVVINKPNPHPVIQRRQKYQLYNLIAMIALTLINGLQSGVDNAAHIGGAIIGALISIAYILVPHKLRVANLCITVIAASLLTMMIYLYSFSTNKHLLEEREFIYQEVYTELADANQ
Assay: In vitro fluorescent assay
Type: biochemical
Conditions: SAR
Method in brief: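 Fluorogenic KSp21 peptide (600 nM) cleaved at 24−25 °C by 100 nM AarA or 37 nM chymotrypsin. Buffer: 25 mM Hepes pH 7.4, 5 mM EDTA, 5% glycerol, 0.5% DDM and 20% DMSO (final). Compound was preincubated with enzyme for 30 min at 25 °C, and the reaction was started with peptide. Stopped after 50−60 min, still in the linear phase, with 1 M phosphoric acid pH 1.5; fluorescence read.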

Row | Compound | inhibitory activity against AarA in the fluorescent assay (in words)
1 | Cc1ccc(S(=O)(=O)NC(CCCCN)C(=O)CCl)cc1 (centres unmarked) [TLCK] | inactive
2 | Cc1ccc(S(=O)(=O)N[C@@H](Cc2ccccc2)C(=O)CCl)cc1 [TPCK] | inactive
